Results reported in paper PMC4990137 (ACS chemical biology, 2016).

Columns and labels:
[1] = biological target: T1, LTBP1 (Rhodnius prolixus, UniProt Q7YT09); assay: isothermal titration calorimetry, single-site fit; format: binding
T1 sequence (Q7YT09 18-173): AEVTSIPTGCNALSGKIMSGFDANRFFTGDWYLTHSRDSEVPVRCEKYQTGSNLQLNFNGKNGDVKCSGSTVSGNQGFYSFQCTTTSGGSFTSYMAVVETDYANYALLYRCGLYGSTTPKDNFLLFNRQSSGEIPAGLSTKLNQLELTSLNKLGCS

[2] = biological target: T2, LTBP1 (Rhodnius prolixus, UniProt Q7YT09, Y131A); assay: isothermal titration calorimetry, single-site fit; format: binding
T2 sequence (Q7YT09 18-173 Y131A): T1 sequence (Q7YT09 18-173)
How it was run: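 Titrated by ITC at 30 °C in 20 mM Tris HCl, pH 7.5, 150 mM NaCl, with 2 µM protein in the cell and 10 µL injections of ligand. Eicosanoid ligand solutions were prepared by removing ethanol and sonicating with buffer. Injection enthalpies were fitted to a single-site binding model.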

Kd [1] [nM]	SMILES	Kd [2] [nM]
238	CCCCC/C=C\C[C@@H](O)/C=C/C=C/C=C\[C@@H](O)CCCC(=O)O [LTB4]	
	CCCCC/C=C\C\C=C/C=C/C=C/[C@@H](SC[C@H](NC(=O)CC[C@H](N)C(=O)O)C(=O)NCC(=O)O)[C@@H](O)CCCC(=O)O [LTC4]	47.6
	CCCCC/C=C\C\C=C/C=C/C=C/[C@@H](SC[C@H](N)C(=O)NCC(=O)O)[C@@H](O)CCCC(=O)O [LTD4]	47.6
2.13	CCCCC/C=C\C\C=C/C=C/C=C/[C@@H](SC[C@H](N)C(=O)O)[C@@H](O)CCCC(=O)O [LTE4]	
